Source: ChEMBL document CHEMBL3875163, “Novel urea and bis-urea primaquine derivatives with hydroxyphenyl or halogenphenyl substituents: Synthesis and biological evaluation” (Eur J Med Chem, 2016)
Values after ≈ are worked out from the molar mass of the structure shown. Blank lines part the entries; values can stand above or below the compound they belong to. Active and inactive are the calls of the source. The rule behind the calls is not given here.

How the values were obtained:
[1] = Growth inhibition of mouse L1210 cells after 72 hrs by MTT assay; type: functional, cell-based; details: L1210, 72 h
[2] = Growth inhibition of human Molt4/C8 cells after 72 hrs by MTT assay; type: functional, cell-based; details: MOLT-4, 72 h
[3] = Growth inhibition of human CEM cells after 72 hrs by MTT assay; type: functional, cell-based; details: CCRF-CEM
[4] = Growth inhibition of human HeLa cells after 72 hrs by MTT assay; type: functional, cell-based
[5] = Growth inhibition of human MIAPaCa2 cells after 72 hrs by MTT assay; type: functional, cell-based; details: MIA PaCa-2, 72 h
[6] = Growth inhibition of human NCI-H460 cells after 72 hrs by MTT assay; type: functional, cell-based; details: NCI-H460, 72 h
Summary of the method: (§1)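 Modified NCI DTP protocol: cells in DMEM with 10% FBS, 2 mM glutamine, antibiotics, 37 °C, 5% CO2; seeded 1 × 10^4 to 3 × 10^4 cells/ml on day 0, exposed to five 10-fold dilutions (10^-8 to 10^-4 M) for 72 h; solvent control. MTT read-out; quadruplicate points in three experiments; IC50 by linear regression of growth percentages bracketing 50%.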

[7] = Growth inhibition of human SW620 cells after 72 hrs by MTT assay; type: functional, cell-based; details: SW-620, 72 h; summary of the method: as §1
[8] = Growth inhibition of human MCF7 cells after 72 hrs by MTT assay; type: functional, cell-based; details: MCF7, 72 h; summary of the method: as §1
[9] = Antioxidant activity assessed as DPPH radical scavenging activity at 100 uM after 20 mins relative to control; type: functional
Summary of the method: (§2)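 Compound in DMSO added to DPPH in absolute ethanol, 0.1 mM final; absorbance at 517 nm after 20 and 60 min at room temperature. At least triplicate.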

[10] = Antioxidant activity assessed as DPPH radical scavenging activity at 100 uM after 60 mins relative to control; type: functional; summary of the method: as §2
[11] = Antioxidant activity assessed as inhibition of AAPH-induced linoleic acid lipid peroxidation at 1 x 10^-4 M by UV-absorbance method relative to control; type: functional
Summary of the method: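 Linoleic acid peroxidation: 16 mM sodium linoleate dispersion in 0.05 M phosphate buffer pH 7.4 at 37 °C under air, initiated by AAPH (40 mM solution); compound at 1 × 10^-4 M; oxidation followed at 234 nm. At least triplicate.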

Glycine max = experiment: Inhibition of soybean LOX assessed as reduction in conversion of sodium linoleate to 13-hydroperoxylinoleic acid at 1 x 10^-4 M relative to control
Summary of the method: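 Soybean lipoxygenase incubated at room temperature with sodium linoleate (0.1 mM) and test compound (DMSO stocks); formation of 13-hydroperoxylinoleic acid read at 234 nm. Single-point screening at 1 × 10^-4 M; IC50 from several concentrations. At least triplicate.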

Staphylococcus aureus [12] = experiment: Antibacterial activity against Staphylococcus aureus ATCC 6538 after 18 hrs by serial microdilution broth assay; type: functional; details: ATCC 6538, 18 h
Summary of the method: (§3)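 Broth microdilution MIC per EUCAST for aerobic bacteria in Mueller-Hinton broth, serial dilution 1000 to 0.78125 µg/ml from 10 mg/ml DMSO stocks. Inoculum from trypticase soy broth cultures (18 h, 37 °C), set to 0.5 McFarland in PBS pH 7.4, diluted 1:10. 18 h aerobic incubation at 35 °C in dark, then TTC 0.5 mg/ml for 3 h, HCl-isopropanol, A490. MIC = lowest concentration giving 50% inhibition versus untreated; duplicates.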

Staphylococcus aureus [13] = experiment: Antibacterial activity against methicillin sensitive Staphylococcus aureus ATCC 25923 after 18 hrs by serial microdilution broth assay; type: functional; details: ATCC 25923, 18 h
Summary of the method: (§4)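 EUCAST-based broth microdilution in Mueller-Hinton broth. Glycerol stock cultures grown in trypticase soy broth 18 h at 37 °C; inoculum in PBS pH 7.4 at 0.5 McFarland, diluted 1:10 in broth. Compounds from DMSO stocks, 1000 to 0.78125 µg/ml; 18 h aerobic, 35 °C, dark. TTC 0.5 mg/ml added, 3 h, then HCl/isopropanol, A490. MIC = lowest concentration giving 50% inhibition vs untreated; duplicates, averaged.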

Staphylococcus aureus [14] = experiment: Antibacterial activity against methicillin sensitive Staphylococcus aureus ATCC 25213 after 18 hrs by serial microdilution broth assay; type: functional; details: ATCC 25213, 18 h; summary of the method: as §3
Staphylococcus aureus [15] = experiment: Antibacterial activity against methicillin resistant Staphylococcus aureus MFBF 10682 after 18 hrs by serial microdilution broth assay; type: functional; details: MFBF 10682, 18 h; summary of the method: as §4
Staphylococcus aureus [16] = experiment: Antibacterial activity against methicillin resistant Staphylococcus aureus MFBF 10679 after 18 hrs by serial microdilution broth assay; type: functional; details: MFBF 10679, 18 h; summary of the method: as §4
Enterococcus faecalis [17] = experiment: Antibacterial activity against vancomycin susceptible Enterococcus faecalis ATCC 29212 after 18 hrs by serial microdilution broth assay; type: functional; details: ATCC 29212, 18 h; summary of the method: as §3
Enterococcus faecalis [18] = experiment: Antibacterial activity against vancomycin resistant Enterococcus faecalis MFBF 11419 after 18 hrs by serial microdilution broth assay; type: functional; details: MFBF 11419, 18 h; summary of the method: as §4
Bacillus pumilus = experiment: Antibacterial activity against Bacillus pumilus NCTC 8241 after 18 hrs by serial microdilution broth assay; type: functional; details: NCTC 8241, 18 h; summary of the method: as §3
Bacillus cereus = experiment: Antibacterial activity against Bacillus cereus ATCC 11778 after 18 hrs by serial microdilution broth assay; type: functional; details: ATCC 11778, 18 h; summary of the method: as §3
Bacillus spizizenii = experiment: Antibacterial activity against Bacillus subtilis ATCC 6633 after 18 hrs by serial microdilution broth assay; type: functional; details: ATCC 6633, 18 h; summary of the method: as §3
Pseudomonas aeruginosa [19] = experiment: Antibacterial activity against Pseudomonas aeruginosa ATCC 9027 after 18 hrs by serial microdilution broth assay; type: functional; details: ATCC 9027, 18 h; summary of the method: as §4
Pseudomonas aeruginosa [20] = experiment: Antibacterial activity against Pseudomonas aeruginosa ATCC 27853 after 18 hrs by serial microdilution broth assay; type: functional; details: ATCC 27853, 18 h; summary of the method: as §3
Pseudomonas aeruginosa [21] = experiment: Antibacterial activity against multi-drug resistant Pseudomonas aeruginosa MFBF after 18 hrs by serial microdilution broth assay; type: functional; summary of the method: as §4
Escherichia coli = experiment: Antibacterial activity against Escherichia coli ATCC 10535 after 18 hrs by serial microdilution broth assay; type: functional; details: ATCC 10535, 18 h; summary of the method: as §3
Candida albicans = experiment: Antifungal activity against Candida albicans ATCC 90028 after 18 hrs by serial microdilution broth assay; type: functional; details: ATCC 90028, 18 h
Summary of the method: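 Yeast microdilution in RPMI 1640 with glutamine plus 2% glucose, 1000 to 0.78125 µg/ml from 10 mg/ml DMSO stocks. Growth read with XTT (10 mg/ml) mixed 7:1 with menadione (1 mg/ml in acetone), absorbance at 540 nm. MIC taken as lowest concentration giving 50% growth inhibition versus untreated cells; tests in duplicate.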

[22] = Hemolytic activity against human RBC at 100 ug/ml after 1 hr relative to control; type: ADME, cell-based, Erythrocyte; details: red blood cells (RBC), read-out: Activity
[23] = Cytotoxicity against HEK cells assessed as reduction in cell viability at 3.125 to 25 ug/ml after 24 hrs by MTT assay; type: toxicity, cell-based; details: human, hek293, 24 h
Summary of the method: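 HEK 293 cells, 5 × 10^3 per well, treated next day for 24 h with compound (range within 200 to 1.5625 µg/ml). MTT 0.5 mg/ml in DMEM/10% FBS, 4 h at 37 °C, 5% CO2; formazan in DMSO, A570. Viability as percent of untreated control; triplicates, three independent experiments.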

MCF7 [24] = experiment: Potency index, ratio of ciplatin IC50 to compound IC50 for human MCF7 cells; type: functional
[25] = Cell cycle arrest in human MCF7 cells assessed as increase in G2/M population at 0.31 uM after 24 hrs by propidium iodide staining based flow cytometry; type: functional
Summary of the method: (§5)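 MCF-7 grown in EMEM with 10% FBS, L-glutamine, pyruvate, insulin; treated 0.31 µM for 24 h, DMSO (0.022%) vehicle control. Cells ethanol-fixed (70%, 24 h, -20 °C), RNase A 20 µg/ml 30 min 37 °C, PI 5.5 µg/ml 10 min dark; 20 000 cells by flow cytometry; G1, S, G2/M fractions; three independent experiments, Newman-Keuls test.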

[26] = Cell cycle arrest in human MCF7 cells assessed as decrease in G1 population at 0.31 uM after 24 hrs by propidium iodide staining based flow cytometry; type: functional; summary of the method: as §5
MCF7 [27] = experiment: Induction of apoptosis in human MCF7 cells assessed as increase in number of late apoptotic/necrotic cells at 0.31 uM after 72 hrs by Annexin-V FITC/propidium iodide staining based flow cytometry; type: functional, cell-based
Summary of the method: (§6)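 MCF-7 treated 0.31 µM for 72 h, DMSO control. Washed cells at 1 × 10^6 per 100 µl Annexin V binding buffer, stained FITC Annexin V plus PI 15 min room temperature in dark; 10 000 cells by flow cytometry (ex 488, em 530/580 nm). Viable, early apoptotic, late apoptotic/necrotic and necrotic fractions; three experiments, Duncan test.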

MCF7 [28] = experiment: Induction of apoptosis in human MCF7 cells assessed as increase in number of necrotic cells at 0.31 uM after 72 hrs by Annexin-V FITC/propidium iodide staining based flow cytometry; type: functional, cell-based; summary of the method: as §6
MCF7 [29] = experiment: Induction of apoptosis in human MCF7 cells assessed as increase in cleaved PARP-1 expression at 0.31 uM after 72 hrs by immunoblot method; type: functional, cell-based
Summary of the method: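 MCF-7 treated at 0.31 µM for up to 72 h, controls DMSO and 1 µM doxorubicin. Lysates (CelLytic M with protease inhibitors), BCA quantification; 5 µg protein on 4-20% gels, nitrocellulose transfer, milk block; anti-PARP-1 (1:1000), GAPDH loading control (1:5000) overnight 4 °C, HRP anti-rabbit 1:2000, ECL detection; three independent experiments.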

SMILES: COc1cc(NC(C)CCCNC(=O)Nc2cc(C(F)(F)F)cc(C(F)(F)F)c2)c2ncccc2c1 (stereo not given)
- IC50 [1]: 3.5 µM
- IC50 [2]: 12 µM
- IC50 [3]: 4.1 µM
- IC50 [4]: 3.1 µM
- IC50 [5]: 4.7 µM
- IC50 [6]: 8.3 µM
- IC50 [7]: 3.9 µM
- IC50 [8]: 1.6 µM
- Activity [9]: 51.7%
- Activity [10]: 55.2%
- inhibition [11]: 90.2%
- inhibition (Glycine max): 42.3%
- MIC50 (Staphylococcus aureus [12]): 1.6 µg/mL (≈ 3.11 µM)
- MIC50 (Staphylococcus aureus [13]): 6.3 µg/mL (≈ 12.2 µM)
- MIC50 (Staphylococcus aureus [14]): 12.5 µg/mL (≈ 24.3 µM)
- MIC50 (Staphylococcus aureus [15]): > 100 µg/mL
- MIC50 (Staphylococcus aureus [16]): > 100 µg/mL
- MIC50 (Enterococcus faecalis [17]): > 100 µg/mL
- MIC50 (Enterococcus faecalis [18]): > 100 µg/mL
- MIC50 (Bacillus pumilus): 12.5 µg/mL (≈ 24.3 µM)
- MIC50 (Bacillus cereus): 100 µg/mL (≈ 194 µM)
- MIC50 (Bacillus spizizenii): > 100 µg/mL
- MIC50 (Pseudomonas aeruginosa [19]): 100 µg/mL (≈ 194 µM)
- MIC50 (Pseudomonas aeruginosa [20]): 12.5 µg/mL (≈ 24.3 µM)
- MIC50 (Pseudomonas aeruginosa [21]): > 100 µg/mL
- MIC50 (Escherichia coli): > 100 µg/mL
- MIC50 (Candida albicans): > 100 µg/mL
- hemolysis at 1 h, 100 ug/ml [22]: < 1%
- Activity [23]: Toxic

- inhibition (Glycine max): 31.9%
SMILES: COc1cc(NC(C)CCCNC(=O)NNC(=O)Nc2ccc(F)cc2)c2ncccc2c1 (stereo not given)
- IC50 [1]: 104 µM
- IC50 [2]: ≥ 250 µM
- IC50 [3]: 118 µM
- IC50 [4]: ≥ 250 µM
- IC50 [5]: ≥ 250 µM
- IC50 [6]: > 100 µM
- IC50 [7]: > 100 µM
- IC50 [8]: 0.31 µM
- Ratio IC50 (MCF7 [24]): 42
- Activity [25]: Active
- Activity [26]: Active
- Activity (MCF7 [27]): Active
- Activity (MCF7 [28]): Active
- Activity (MCF7 [29]): Active
- Activity [9]: 7.6%
